The source of these data is ChEMBL document CHEMBL1933056, “Cytotoxic potential of novel 6,7-dimethoxyquinazolines” (Eur J Med Chem, 2012).

Assay [1] deals with HCT-116. Put plainly: Cytotoxicity against p53-positive human HCT116 cells at 10 uM after 72 hrs by MTT assay. The assay is classed as functional. (Tetrazolium assays rely on reduction of a dye to a coloured formazan, in cell work by metabolically active cells.)
Assay [2] deals with HCT-116. Put plainly: Cytotoxicity against p53-deficient human HCT116 cells at 10 uM after 72 hrs by MTT assay. The assay is classed as functional.
The test system of assay [3] is HEY. As to the kind of experiment: Cytotoxicity against human HEY cells at 10 uM after 72 hrs by MTT assay. The assay is classed as functional. The procedure, abridged: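 Single-concentration MTT screen, continuous 72 h exposure at 10 µM (diluted from a 10 mM DMSO stock). MTT was added at 0.5 mg/mL final for 4 h at 37 °C, the formazan was dissolved in DMSO and absorbance read at 570 nm. Result given as % cells killed, (1 − A/C) × 100, done in triplicate. HEY cells were grown in RPMI 1640 with 10% FBS and 2 mM glutamine.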

Assay [4] deals with HCT-116. As to the kind of experiment: Anticlonogenic activity against p53-deficient human HCT116 cells assessed as inhibition of colony formation at 0.1 to 20 uM after 24 hrs by crystal violet staining-based microscopic analysis. Format: functional, cell-based. The procedure, abridged: (§1)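 Cells plated at 100 cells/well and left to attach overnight. Serial compound dilutions were applied for 24 h, followed by a PBS wash and culture in drug-free medium for 8-10 days until colonies formed. Colonies were fixed in 1% glutaraldehyde for 30 min, stained with 2% crystal violet for 30 min, imaged and counted. Values are the mean of at least three independent experiments.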

Assay [5] relates to HCT-116. Put plainly: Induction of cell cycle arrest in p53-deficient human HCT116 cells assessed as accumulation at G0/G1 phase at 1 uM after 48 hrs by flow cytometric analysis (reference value: 60%). The assay is classed as functional.
Assay [6] has as its system HCT-116. As to the kind of experiment: Cytotoxicity against p53-deficient human HCT116 cells after 72 hrs by MTT assay. Format: functional, cell-based. As to conditions: HCT-116, 72 h. The procedure, abridged: (§2)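 Cells seeded, allowed to attach, then exposed to the drug continuously for 72 h over multiple doses. MTT was added at 0.5 mg/mL final for 4 h at 37 °C, solubilized in DMSO and read at 570 nm. Inhibition = (1 − A/C) × 100. IC50 was taken from a plot of log concentration versus % inhibition, assays in triplicate, with SD from at least three independent experiments.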

The subject of assay [7] is HCT-116. As to the kind of experiment: Growth inhibition of p53-positive human HCT116 cells at > 5 uM after 24 hrs by crystal violet staining-based microscopic analysis. Format: functional, cell-based. The procedure, abridged:
as §1

The test system of assay [8] is HCT-116. As to the kind of experiment: Induction of cell cycle arrest in p53-deficient human HCT116 cells assessed as accumulation at G0/G1 phase at 1 uM after 24 hrs by flow cytometric analysis (reference value: 60%). The assay is classed as functional. In general terms: In flow cytometry, cells or beads pass a laser one at a time.
The subject of assay [9] is HCT-116. As to the kind of experiment: Anticlonogenic activity against p53-positive human HCT116 cells assessed as inhibition of colony formation at 0.1 to 20 uM after 24 hrs by crystal violet staining-based microscopic analysis. The assay is classed as functional, cell-based. The procedure, abridged: as §1
Assay [10] deals with HCT-116. As to the kind of experiment: Induction of cell cycle arrest in p53-deficient human HCT116 cells assessed as accumulation at G2/M phase at 1 uM after 48 hrs by flow cytometric analysis (reference value: 24.5%). The assay is classed as functional.
Assay [11] deals with HCT-116. Put plainly: Induction of cell cycle arrest in p53-deficient human HCT116 cells assessed as accumulation at S phase at 1 uM after 48 hrs by flow cytometric analysis (reference value: 13.5%). Format: functional.
The test system of assay [12] is HCT-116. As to the kind of experiment: Cytotoxicity against p53-positive human HCT116 cells after 72 hrs by MTT assay. Format: functional, cell-based. As to conditions: HCT-116, 72 h. The procedure, abridged:
as §2

Assay [13] concerns HCT-116. Put plainly: Growth inhibition of p53-deficient human HCT116 cells at > 5 uM after 24 hrs by crystal violet staining-based microscopic analysis. The assay is classed as functional, cell-based. The procedure, abridged:
as §1

Assay [14] concerns HCT-116. As to the kind of experiment: Induction of cell cycle arrest in p53-deficient human HCT116 cells assessed as accumulation at G2/M phase at 1 uM after 24 hrs by flow cytometric analysis (reference value: 24.5%). Format: functional.
The test system of assay [15] is HCT-116. As to the kind of experiment: Induction of cell cycle arrest in p53-deficient human HCT116 cells assessed as accumulation at S phase at 1 uM after 24 hrs by flow cytometric analysis (reference value: 13.5%). Format: functional.
For assay [16], the system named is HCT-116. Put plainly: Growth inhibition of p53-deficient human HCT116 cells at > 1 uM after 24 hrs by crystal violet staining-based microscopic analysis. Format: functional, cell-based. The procedure, abridged: as §1
Assay [17] deals with HCT-116. As to the kind of experiment: Growth inhibition of p53-positive human HCT116 cells at > 1 uM after 24 hrs by crystal violet staining-based microscopic analysis. The assay is classed as functional, cell-based. The procedure, abridged: as §1

The source made the active and inactive calls. The rule behind the calls is not given here.

In the case of `COc1ccc(NCc2nc3cc(OC)c(OC)cc3c(=O)[nH]2)cc1`, the Activity came to 38% in [1], 22% in [2] and 19% in assay [3].
On to `COc1cc2nc(Nc3ccccc3-c3ccccc3NS(C)(=O)=O)nc(N)c2cc1OC`, for which the outcome in assay [4] and in assay [9] was Active. The Activity in [5] turned out to be 54.5%; in assay [1], 95%; in [2], 95%; in [8] it was 61%; in [10], 34.5%; in [11], 9%. Further, the Activity in assay [3] is 94%; in assay [14] it was 23%; in [15], 14%. Besides, the IC50 (in general, the midpoint of a concentration-inhibition curve) in assay [6] came to 5 µM; in [12], 6 µM. Moreover, the “growth inhibition (GI)” value in [7] and in assay [13] was “Active” throughout.
With `COc1cc2nc(-c3cccc(C)c3)nc(N)c2cc1OC`, the values for the Activity in assay [1], in [2] and in assay [3] were 20%, 27% and 6%, respectively.
For the compound `COc1cc2nc(Cc3cccc4ccccc34)[nH]c(=O)c2cc1OC`, the outcome in assay [4] and in assay [9] was Active. Also, the IC50 in assay [6] turned out to be 0.7 µM; in assay [12] it was 1.7 µM. In addition, the “growth inhibition (GI)” value in assay [16] and in assay [17] was “Active” throughout. The Activity in assay [1] was found to be 80%; in [2], 79%; in assay [3], 66%.
Consider `COc1cc2nc(-c3cccc(Cl)c3)nc(N)c2cc1OC`, for which the Activity in assay [1] amounted to 19%; in assay [2], 2%; in assay [3], 3%.
On to `COc1ccc(-c2nc(N=[N+]=[N-])c3cc(OC)c(OC)cc3n2)cc1`, for which the IC50 is 7 µM in assay [6] and 10 µM in assay [12]. The results for the Activity in assay [1], in [2] and in [3] were 58%, 48% and 42%, respectively.
Regarding `COc1cc2nc(CNc3ccc(NS(C)(=O)=O)cc3)[nH]c(=O)c2cc1OC`, the values for the Activity in assay [1], in assay [2] and in assay [3] were 28%, 14% and 9%, respectively.
For the compound `COc1cc2nc(-c3cccc(Cl)c3)[nH]c(=O)c2cc1OC`, the Activity in assay [1] is 35%; in assay [2], 37%; in [3], 42%.
`COc1cc2nc(Nc3ccc([N+](=O)[O-])cc3)nc(N)c2cc1OC`: the Activity in assay [1] came to 42%; in assay [2], 22%; in assay [3], 4%.
`COc1ccc(-c2nc3cc(OC)c(OC)cc3c(=O)[nH]2)cc1`: the results for the Activity in assay [1], in [2] and in assay [3] were 10%, 3% and 2%, respectively.
With `CCCCn1c(-c2ccc(NS(C)(=O)=O)cc2)nc2cc(OC)c(OC)cc2c1=O`, the Activity came to 6% in assay [1], 4% in assay [2] and 0.5% in [3].
Regarding `COc1cc2nc(-c3cccc(C)c3)nc(N=[N+]=[N-])c2cc1OC`, the IC50 in [6] is > 10 µM; in assay [12], 9 µM. Also, the Activity in assay [1] is recorded as 55%; in assay [2], 71%; in assay [3], 42%.
In the case of `COc1cc2nc(Cc3ccccc3Cl)[nH]c(=O)c2cc1OC`, the figures for the IC50 in assay [6] and in assay [12] were > 10 µM and 9 µM, respectively. Moreover, the Activity turned out to be 59% in assay [1], 50% in assay [2] and 35% in [3].
Take `COc1ccc(-c2nc(N)c3cc(OC)c(OC)cc3n2)cc1`: the Activity turned out to be 21% in [1], 42% in assay [2] and 17% in [3].
For `COc1cc2nc(-c3ccccc3Cl)nc(N=[N+]=[N-])c2cc1OC`, the figures for the IC50 in [6] and in [12] were > 10 µM and 8 µM, respectively. For the same compound, the Activity is reported as 50% in assay [1], 63% in [2] and 43% in assay [3].
In the case of `CCCCn1c(-c2cccc(NS(C)(=O)=O)c2)nc2cc(OC)c(OC)cc2c1=O`, the Activity in assay [1] came to 26%; in assay [2], 27%; in assay [3], 9%.
As for `CCCCn1c(-c2cccc(-c3nnn[nH]3)c2)nc2cc(OC)c(OC)cc2c1=O`, the Activity in assay [1] is 13%; in assay [2], 3%; in assay [3], 4%.
Taken in the same sequence, the figures for `COc1cc2nc(-c3ccc(C)cc3)nc(N)c2cc1OC` were 5%, 16% and 2%.
Turning to `COc1cccc(-c2nc(N=[N+]=[N-])c3cc(OC)c(OC)cc3n2)c1`, the figures for the Activity in assay [1], in [2] and in assay [3] were 25%, 24% and 13%, respectively.
For the compound `COc1cc2nc(-c3cccc(Cl)c3)nc(N=[N+]=[N-])c2cc1OC`, the IC50 in [6] and in [12] was 10 µM each time. Besides, the figures for the Activity in assay [1], in assay [2] and in assay [3] were 56%, 45% and 35%, respectively.
Take `COc1cc2nc(CNc3ccc(C(=O)O)cc3)[nH]c(=O)c2cc1OC`: the Activity amounted to 30% in assay [1], 8% in assay [2] and 0.5% in assay [3].
Taken in the same sequence, the figures for `COc1cc2nc(-c3cccc(NC(C)=O)c3)[nH]c(=O)c2cc1OC` were 16%, 22% and 12%.
Turning to `COc1cc2nc(CNc3cccc(NS(C)(=O)=O)c3)[nH]c(=O)c2cc1OC`, the Activity in assay [1] is on record as 34%; in [2], 31%; in assay [3], 23%.
The matching figures for `CCCCn1c(-c2ccc(-c3nnn[nH]3)cc2)nc2cc(OC)c(OC)cc2c1=O`: 15%, 8% and 2%.
Turning to `COc1cc2nc(-c3ccc(C)cc3)nc(N=[N+]=[N-])c2cc1OC`, the values for the IC50 in assay [6] and in assay [12] were 9 µM and 8 µM, respectively. Besides, the Activity came to 47% in assay [1], 66% in assay [2] and 29% in assay [3].
With `COc1cc2nc(-c3ccccc3Cl)nc(N)c2cc1OC`, the Activity in assay [1] is 18%; in assay [3], 4%.
As to `COc1cc2nc(Cc3ccc(Cl)cc3)[nH]c(=O)c2cc1OC`, the figures for the IC50 in [6] and in assay [12] were > 10 µM and 9 µM, respectively. Besides, the results for the Activity in [1], in [2] and in assay [3] were 63%, 57% and 49%, respectively.
For `CCCCn1c(-c2ccc(NC(C)=O)cc2)nc2cc(OC)c(OC)cc2c1=O`, the Activity in [1] is given as 19%; in assay [2], 17%; in [3], 6%.
Take `COc1cccc(-c2nc(N)c3cc(OC)c(OC)cc3n2)c1`: the Activity turned out to be 19% in assay [1], 20% in [2] and 7% in assay [3].
